Laboratory results as given in ChEMBL document CHEMBL1131121, “Inactivation of S-adenosyl-L-homocysteine hydrolase and antiviral activity with 5',5',6',6'-tetradehydro-6'-deoxy-6'-halohomoadenosine analogues (4'-haloacetylene analogues derived from adenosine)” (J Med Chem, 1998).
Values after ≈ are worked out from the molar mass of the structure shown.

Legend:
[1] = system: E6SM; experiment: concentration required to inhibit HSV-2(G)-induced cytopathicity by 50% in E6SM cells; assay type: functional, cell-based; conditions: Homo sapiens
Method in brief: (§1)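 Assay measured inhibition of virus-induced cytopathicity in confluent E6SM, HeLa or Vero monolayers. Cells were inoculated with 100 CCID50 of virus for 1 h adsorption, then unbound virus was removed. Cultures were incubated with serial compound concentrations (400, 200, 100 … µg/mL). Cytopathicity was scored once virus control cultures reached complete CPE, and the 50% effective concentration was derived.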

[2] = system: Vero; experiment: Minimum inhibitory concentration (MIC) required to elicit a microscopically visible alteration of cell morphology in Vero cells; assay type: functional; conditions: Chlorocebus sabaeus
[3] = system: E6SM; experiment: concentration required to inhibit VSV-induced cytopathicity by 50% in E6SM cells; assay type: functional, cell-based; conditions: Homo sapiens; method in brief: as §1
[4] = biological target: T1, Adenosylhomocysteinase (Homo sapiens, UniProt P23526); experiment: Inhibition of S-adenosyl-homocysteine hydrolase at 1 uM concentration was determined from enzyme activity remaining; values are per cent of control
Target sequence in this assay (P23526 2-432 limits assumed): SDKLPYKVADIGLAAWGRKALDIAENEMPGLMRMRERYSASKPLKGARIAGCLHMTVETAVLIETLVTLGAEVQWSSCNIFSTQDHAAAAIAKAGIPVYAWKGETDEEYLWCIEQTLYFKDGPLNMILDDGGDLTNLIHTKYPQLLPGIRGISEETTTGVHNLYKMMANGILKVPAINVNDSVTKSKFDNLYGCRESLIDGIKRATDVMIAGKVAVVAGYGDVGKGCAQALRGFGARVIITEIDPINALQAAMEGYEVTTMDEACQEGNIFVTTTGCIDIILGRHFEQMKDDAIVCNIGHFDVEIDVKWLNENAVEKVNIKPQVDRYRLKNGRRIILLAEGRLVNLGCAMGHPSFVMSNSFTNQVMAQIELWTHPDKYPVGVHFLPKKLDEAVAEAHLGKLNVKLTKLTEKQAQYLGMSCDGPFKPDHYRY

[5] = biological target: T1, Adenosylhomocysteinase; experiment: Inhibition of S-adenosyl-homocysteine hydrolase at 100 uM concentration
Method in brief: (§2)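 Recombinant human placental AdoHcy hydrolase was exposed to 100 µM inhibitor in buffer A (50 mM potassium phosphate, pH 7.2, 1 mM EDTA) at 37 °C for 20 min. Residual activity was measured in the synthetic direction with 1 mM Ado plus 5 mM Hcy for 5 min at 37 °C. The reaction was stopped with HClO4 and AdoHcy quantified by C18 reverse-phase HPLC.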
Target sequence in this assay (P23526 2-432 limits assumed): as above

[6] = system: Vero; experiment: concentration required to inhibit Punta Toro virus-induced cytopathicity by 50% in Vero cells; assay type: functional, cell-based; conditions: Chlorocebus sabaeus; method in brief: as §1
[7] = biological target: T1, Adenosylhomocysteinase; experiment: Inhibition of S-adenosyl-homocysteine hydrolase at 10 uM concentration was determined from enzyme activity remaining; values are per cent of control
Target sequence in this assay (P23526 2-432 limits assumed): as above

[8] = system: HeLa; experiment: Minimum inhibitory concentration (MIC) required to elicit a microscopically visible alteration of cell morphology in HeLa cells; assay type: functional; conditions: Homo sapiens
[9] = biological target: T1, Adenosylhomocysteinase; experiment: (§3) Kinetic constant calculated from the pseudo-first-order rate constant(k app) for S-adenosyl-homocysteine hydrolase inactivation
Method in brief: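 For time-dependent inactivation, enzyme (25 nM) was incubated with various inhibitor concentrations in buffer A at 37 °C for 0–5 min, then residual synthetic-direction activity was assayed by HPLC. k_app was taken from the log(remaining activity) versus time plot. k2 and Ki were derived from k_app and [I] by the Kitz–Wilson method.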
Target sequence in this assay (P23526 2-432 limits assumed): as above

[10] = biological target: T1, Adenosylhomocysteinase; experiment: Enzyme-mediated release of halide ions from the compound; assay type: functional
Method in brief: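 Enzyme (10 µM) was incubated with 100 µM compound in buffer A at 37 °C for 20 min and the filtrate collected through a 3000 Mr cutoff device. Cl⁻ and Br⁻ were measured by anion-exchange HPLC with conductivity detection (1.5 mM p-hydroxybenzoic acid/2% methanol, pH 8.5). I⁻ was measured by C18 ion-pair HPLC at 260 nm. All ions were quantified against standard curves.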
Target sequence in this assay (P23526 2-432 limits assumed): as above

[11] = biological target: T1, Adenosylhomocysteinase; experiment: as §3; remark: listed apart in the source
Method in brief: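 Recombinant human placental AdoHcy hydrolase (25 nM) preincubated with 0–100 µM inhibitor in buffer A (50 mM potassium phosphate, pH 7.2, 1 mM EDTA) at 37 °C for 0–5 min. Residual activity then measured in the synthetic direction (Ado 1 mM, Hcy 5 mM, 37 °C, 5 min; AdoHcy by reverse-phase HPLC). k_app taken from log remaining activity vs time; k2 and Ki from Kitz–Wilson analysis.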
Target sequence in this assay (P23526 whole entry): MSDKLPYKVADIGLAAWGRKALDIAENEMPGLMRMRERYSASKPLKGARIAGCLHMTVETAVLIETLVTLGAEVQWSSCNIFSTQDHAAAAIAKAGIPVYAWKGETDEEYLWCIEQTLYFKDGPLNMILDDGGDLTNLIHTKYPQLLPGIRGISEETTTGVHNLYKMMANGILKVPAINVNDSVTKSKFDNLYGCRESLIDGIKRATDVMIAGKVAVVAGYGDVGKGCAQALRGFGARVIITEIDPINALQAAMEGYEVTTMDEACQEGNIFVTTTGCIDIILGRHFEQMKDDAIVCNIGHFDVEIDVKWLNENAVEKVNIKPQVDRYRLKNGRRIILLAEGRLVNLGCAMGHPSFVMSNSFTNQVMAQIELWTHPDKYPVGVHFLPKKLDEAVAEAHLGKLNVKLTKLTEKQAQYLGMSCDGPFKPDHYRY

[12] = system: Vero; experiment: concentration required to inhibit reovirus-1-induced cytopathicity by 50% in Vero cells; assay type: functional, cell-based; conditions: Chlorocebus sabaeus; method in brief: as §1
[13] = system: E6SM; experiment: concentration required to inhibit HSV-1(KOS)-induced cytopathicity by 50% in E6SM cells; assay type: functional, cell-based; conditions: Homo sapiens; method in brief: as §1
[14] = system: E6SM; experiment: concentration required to inhibit vaccinia virus-induced cytopathicity by 50% in E6SM cells; assay type: functional, cell-based; conditions: Homo sapiens; method in brief: as §1
[15] = biological target: T1, Adenosylhomocysteinase; experiment: Inhibition of S-adenosyl-homocysteine hydrolase at 0.1 uM concentration was determined from enzyme activity remaining; values are per cent of control
Target sequence in this assay (P23526 2-432 limits assumed): as the sequence (P23526 2-432 limits assumed) above

[16] = system: HeLa; experiment: concentration required to inhibit Coxsackie virus B4-induced cytopathicity by 50% in HeLa cells; assay type: functional, cell-based; conditions: Homo sapiens; method in brief: as §1
[17] = biological target: T1, Adenosylhomocysteinase; experiment: NADH content of the enzyme (percentage of total coenzyme) from the compound; assay type: functional
Method in brief: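 AdoHcy hydrolase (10 µM) in buffer A was incubated with 100 µM compound at 37 °C for 20 min. Conversion of enzyme-bound NAD⁺ to NADH was followed by UV absorbance at 340 nm and quantified against a standard curve. Values are given as % of total coenzyme.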

[18] = biological target: T1, Adenosylhomocysteinase; experiment: (§4) Enzyme-mediated release of Adenine(Ade) from the compound; assay type: functional
Method in brief: (§5)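 AdoHcy hydrolase (10 µM) was incubated with 100 µM compound in buffer A at 37 °C for 20 min. At each time point the reaction was stopped with 5 M HClO4 and adenine measured by HPLC. The peak identity was confirmed by co-injection with authentic adenine and by CI/NH3 mass spectrometry.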

[19] = system: HeLa; experiment: concentration required to inhibit VSV-induced cytopathicity by 50% in HeLa cells; assay type: functional, cell-based; conditions: Homo sapiens; method in brief: as §1
[20] = system: HeLa; experiment: concentration required to inhibit RSV-induced cytopathicity by 50% in HeLa cells; assay type: functional, cell-based; conditions: Homo sapiens; method in brief: as §1
[21] = biological target: T1, Adenosylhomocysteinase; experiment: Effect on the S-adenosyl-homocysteine hydrolase activity; assay type: functional; method in brief: as §2
[22] = system: E6SM; experiment: Minimum inhibitory concentration (MIC) required to elicit a microscopically visible alteration of cell morphology in E6SM cells; assay type: functional; conditions: Homo sapiens
[23] = system: Vero; experiment: concentration required to inhibit Sindbis virus -induced cytopathicity by 50% in Vero cells; assay type: functional, cell-based; conditions: Chlorocebus sabaeus; method in brief: as §1
[24] = system: Vero; experiment: concentration required to inhibit Coxsackie virus B4-induced cytopathicity by 50% in Vero cells; assay type: functional, cell-based; conditions: Chlorocebus sabaeus; method in brief: as §1
[25] = system: Vero; experiment: concentration required to inhibit parainfluenza-3 virus-induced cytopathicity by 50% in Vero cells; assay type: functional, cell-based; conditions: Chlorocebus sabaeus; method in brief: as §1
[26] = system: E6SM; experiment: concentration required to inhibit HSV-1/TK (B2006) or VMW1837-induced cytopathicity by 50% in E6SM cells; assay type: functional, cell-based; conditions: Homo sapiens; method in brief: as §1
[27] = system: Vero; experiment: concentration required to inhibit reovirus-1 induced cytopathicity by 50% in Vero cells; assay type: functional, cell-based; conditions: Chlorocebus sabaeus; method in brief: as §1
[28] = biological target: T1, Adenosylhomocysteinase; experiment: Inhibition of S-adenosyl-homocysteine hydrolase at 100 uM concentration was determined from S-adenosylhomocysteine hydrolase activity remaining; conditions: values are per cent of control; method in brief: as §2
[29] = biological target: T1, Adenosylhomocysteinase; experiment: Inhibition of S-adenosyl-homocysteine hydrolase at 01 uM concentration was determined from enzyme activity remaining
Method in brief: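 Recombinant human placental AdoHcy hydrolase (25 nM) was preincubated with 0–100 µM inhibitor in buffer A (50 mM potassium phosphate, pH 7.2, 1 mM EDTA) at 37 °C for 20 min. Remaining activity was assayed as AdoHcy formed from 1 mM Ado and 5 mM Hcy (5 min, 37 °C), then HClO4 quench and C18 HPLC. Results are given as % activity remaining.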

[30] = biological target: T1, Adenosylhomocysteinase; experiment: Inhibition of S-adenosyl-homocysteine hydrolase at 100 uM concentration was determined from enzyme activity remaining; conditions: values are per cent of control; method in brief: as §2
[31] = biological target: T1, Adenosylhomocysteinase; experiment: as §4; method in brief: as §5

## Nc1ncnc2c1ncn2C1O[C@H](C#CI)[C@@H](O)[C@H]1O (some centres not stated)
[1]
  EC50: > 10 µM
[2]
  MIC: > 180 µM
[3]
  EC50: 0.08 µM
[4]
  residual activity: 44.6%
[5]
  inhibition: < 2%
[6]
  EC50: > 104 µM
[7]
  residual activity: 8.8%
[8]
  MIC: > 1040 µM
[9]
  k2: 0.095 min⁻¹
[10]
  Release: 0%
[11]
  Ki: 1.1 µM
[12]
  EC50: > 0.78 µM
[13]
  EC50: > 10 µM
[14]
  EC50: 0.26 µM
[15]
  residual activity: 80%
[16]
  EC50: > 260 µM
[17]
  Total coenzyme: 96%
[18]
  Release: 5.7%
[19]
  EC50: 260 µM
[20]
  EC50: > 260 µM
[21]
  Activity: 1.4%
[22]
  MIC: 26 µM (≈ 10.1 µg/mL)
[23]
  EC50: > 104 µM
[24]
  EC50: > 104 µM
[25]
  EC50: 2.6 µM
[26]
  EC50: > 10 µM

## NC1=NC(CCCO)N(CCCO)c2[nH]cnc21 (configuration not stated)
[2]
  MIC: > 1600 µM
[6]
  EC50: > 2000 µM
[8]
  MIC: > 2000 µM
[27]
  EC50: 240 µM
[16]
  EC50: > 2000 µM
[19]
  EC50: 400 µM
[23]
  EC50: > 2000 µM
[24]
  EC50: > 2000 µM
[25]
  EC50: 1200 µM

## Nc1ncnc2c1ncn2C1O[C@H](C#CBr)[C@@H](O)[C@H]1O (some centres not stated)
[1]
  EC50: > 120 µM
[2]
  MIC: > 120 µM
[3]
  EC50: 6 µM
[4]
  residual activity: 73.2%
[6]
  EC50: > 30 µM
[7]
  residual activity: 62.9%
[8]
  MIC: > 300 µM
[9]
  k2: 0.49 min⁻¹
[10]
  Release: 70%
[11]
  Ki: 3.8 µM
[12]
  EC50: 3 µM
[13]
  EC50: > 120 µM
[14]
  EC50: 6 µM
[15]
  residual activity: 91%
[16]
  EC50: > 300 µM
[17]
  Total coenzyme: 49%
[18]
  Release: 28%
[19]
  EC50: 45 µM
[20]
  EC50: 210 µM
[21]
  Activity: 49%
[22]
  MIC: > 300 µM
[23]
  EC50: > 30 µM
[28]
  residual activity: 56%
[24]
  EC50: > 30 µM
[25]
  EC50: 6 µM
[26]
  EC50: > 120 µM

## Nc1ncnc2c1ncn2C1O[C@H](C#CCl)[C@@H](O)[C@H]1O (some centres not stated)
[1]
  EC50: > 140 µM
[2]
  MIC: > 140 µM
[3]
  EC50: 70 µM
[29]
  inhibition: 64%
[6]
  EC50: > 35 µM
[7]
  residual activity: 58.9%
[8]
  MIC: > 340 µM
[30]
  residual activity: 55%
[9]
  k2: 0.48 min⁻¹
[10]
  Release: 28%
[11]
  Ki: 1.7 µM
[12]
  EC50: > 35 µM
[13]
  EC50: > 140 µM
[14]
  EC50: 140 µM
[15]
  residual activity: 89.3%
[31]
  Release: 18%
[16]
  EC50: > 140 µM
[17]
  Total coenzyme: 53%
[19]
  EC50: > 140 µM
[20]
  EC50: > 140 µM
[21]
  Activity: 47%
[22]
  MIC: > 340 µM
[23]
  EC50: > 35 µM
[24]
  EC50: > 35 µM
[25]
  EC50: > 35 µM
[26]
  EC50: > 140 µM

## NC(=O)c1ncn([C@@H]2O[C@H](CO)[C@@H](O)[C@H]2O)n1 [RIBAVIRIN]
[1]
  EC50: 960 µM
[2]
  MIC: > 1600 µM
[3]
  EC50: 192 µM
[6]
  EC50: 64 µM
[8]
  MIC: > 1600 µM
[12]
  EC50: 64 µM
[13]
  EC50: 960 µM
[14]
  EC50: 192 µM
[16]
  EC50: 320 µM
[19]
  EC50: 192 µM
[22]
  MIC: > 1600 µM
[23]
  EC50: 64 µM
[24]
  EC50: > 1600 µM
[25]
  EC50: 64 µM
[26]
  EC50: 128 µM
